# The full list was thinned out, with hits kept by preference.
# HUVEC inhibit = blocks proliferation of human endothelial cells. viability, % at 10 µM (by protocol). HUVEC proliferation, CellTiter-Glo luminescence, 72 h; active compounds read low. 86,000 tested, 1.1% active;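 active = viability at or below 30%; inactive = viability above 30%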;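 note: 100% = median luminescence of DMSO-only cell control wells on each plate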
# bCat KO growth = beta-catenin-lacking colon tumor cell growth suppression; HCT116 beta-catenin knockout viability, CellTiter-Glo, 60 h; active compounds read low; viability, % at 10 µM; 140,000 tested, 1.5% active; AID 818;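 active = viability at or under a set limit, the compound median less 4 SD, cut at about 6% in these data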;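 note: 0% = Hyamine 1622 control at 20 µM and 100% = untreated cell control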
# Lung fibro prol = blocks proliferation of human lung fibroblasts | LL 47 human lung fibroblast viability, ATP luminescence; active compounds read low | viability, % at 10 µM | 85,000 tested, 1.1% active | AID 719;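 active = viability at or below 50% in the single dose screen; inactive = viability above 50%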;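 note: compound exposure lasted 72 h before the ATP readout; 100% = median luminescence of untreated cell-only wells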
#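 Material: human lung fibroblast line LL 47, low passage; Evaluation: viability percentage against median untreated-cell control; Buffer or medium: 15% FBS in IMEM; Incubation: 72 h compound exposure at 37 °C after overnight plating; Dosing: 0.1% DMSO in all compound wells; Measured by: CellTiter-Glo luminescence.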
# H69AR inhibit = blocks growth of human H69AR lung tumor cells | H69AR lung tumor viability, ATP luminescence, 72 h; active compounds read low | viability, % at 10 µM | 85,000 tested, 6% active | AID 598;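 active = viability at or below 40%; inactive = viability above 40%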;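 note: multidrug resistant small cell line overexpressing MRP-1 efflux transporter; 100% = mean luminescence of untreated control wells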
# HCT116 PTEN-null = growth suppressors of cells with PTEN tumor suppressor deletion. AID 827. viability, % at 10 µM. HCT116 PTEN-null viability, CellTiter-Glo, 60 h; active compounds read low. 140,000 tested, 1.2% active;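 active = viability at or below a set limit, 4 SD under the median of all tested compounds, cut at about 3.7% in these data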;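 note: PTEN knockout HCT116 line with beta catenin targeted HCT116 as companion control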
# * = called active by the depositor; · = not tested or not shown.
SMILES,HUVEC inhibit,bCat KO growth,Lung fibro prol,H69AR inhibit,HCT116 PTEN-null
CCOC(=O)c1cccc2c1-c1ccccc1/C2=N/O,14.1*,99.9,88.6,27.5*,95.0
COC(=O)c1c(NC(NC(=O)c2ccccc2)(C(F)(F)F)C(F)(F)F)sc2c1CCN(C)C2,·,86.2,·,·,97.6
CN1C(=O)N(C)C2(c3ccccc3)Nn3c(s/c(=C/c4ccccc4)c3=O)=NC12c1ccccc1 (stereo unspecified),103.0,64.7,90.7,38.3*,74.0
N#CC1=C(N)N2C(=C(C#N)C1c1ccc(Br)cc1)Nc1ccccc12 (stereo unspecified),·,1.9*,·,·,2.2*
Cc1cc(Nc2ccccc2)nn1C(=O)c1ccccc1,108.8,1.5*,92.4,91.5,1.2*
CCn1c(SCC(=O)Nc2nc3ccc(OC)cc3s2)nc2c1c(=O)n(C)c(=O)n2C,72.7,69.0,93.9,17.1*,65.8
CCCCN1C(=O)CN(CCc2ccccc2)C(=O)C1c1ccc(OC)cc1 (stereo unspecified),104.3,91.5,91.9,37.7*,86.8
CCOc1ccc2nc(NC(=O)Cn3cnc4c3c(=O)n(C)c(=O)n4C)sc2c1,97.0,88.5,104.3,91.4,102.2
O=C(CCN1C(=O)/C(=C/C=C/c2ccccc2)SC1=S)Nc1nccs1,·,58.4,·,·,64.2
CCOC(=O)N1CCN(C(=O)CSCC(=O)Nc2nc(-c3ccc(-c4ccccc4)cc3)cs2)CC1,55.1,7.9,81.5,0.7*,8.0
CCCCN(C)CC(O)Cn1cc(/C=C/C(=O)c2cccs2)c2ccccc21 (stereo unspecified),·,1.6*,·,·,1.6*
Cc1oc(-c2cccc(Cl)c2)nc1CN1CCCC(C(=O)NCc2ccco2)C1 (stereo unspecified),76.3,66.1,90.1,59.8,82.3
Cc1ccc(-c2nc3ccccc3c(=O)n2NC(=S)N(C)C)cc1,·,86.1,·,·,92.9
CNc1nc(Nc2ccc(Br)cc2)nc(N)c1[N+](=O)[O-],·,82.0,·,·,83.7
CCCCCc1c(C)c(C#N)c2nc3ccccc3n2c1-n1ccnc1C,·,76.9,·,·,70.2
COC(=O)C(Cc1c[nH]c2ccccc12)NC(=O)c1cc(-c2ccc(OC)c(OC)c2)oc1C (stereo unspecified),·,84.0,·,·,77.3
CCOC(=O)Nc1ccc(S(=O)(=O)Nn2cnnc2)cc1,98.9,97.3,102.9,92.3,97.7
COc1ccccc1-c1nnc2sc(-c3cc4ccccc4o3)nn12,49.1,13.6,48.7*,31.2*,12.3
CCCCC(=O)Nc1ccc(C)c(O)c1,·,96.2,·,·,84.8
Cc1ccc(NCC(=O)NNC2=NCCC2)c(C)c1,·,93.3,·,·,94.9
COC(=O)c1cc([N+](=O)[O-])c(-n2ccnc2)c([N+](=O)[O-])c1,·,98.6,·,·,99.4
O=c1[nH]c(=O)n(Cc2ccco2)c2c1C(C(F)(F)F)(C(F)(F)F)N=C(CCC1CCCCC1)N2,82.5,44.1,75.7,9.5*,49.1
Cc1ccccc1N=Nc1ccc(O)c2ncccc12,·,15.8,·,·,10.9
O=C1c2[nH]nc(-c3ccccc3O)c2C(c2ccccc2F)N1Cc1ccco1 (stereo unspecified),53.2,43.1,77.2,4.5*,27.8
CCCn1c(SCC(=O)Nc2nc(-c3ccc(OC)cc3)cs2)nc2c1c(=O)n(C)c(=O)n2C,·,99.8,·,·,96.9
SMILES,HUVEC inhibit,bCat KO growth,Lung fibro prol,H69AR inhibit,HCT116 PTEN-null
COC(=O)c1cc(=O)n(Cc2ccc3c(c2)OCO3)c(=Nc2ccc(F)c(Cl)c2)s1,62.9,2.0*,68.7,32.6*,4.4
O=C(Oc1cccc2cccnc12)c1cccc(N2C(=O)C3C4CCC(C4)C3C2=O)c1 (stereo unspecified),·,4.5*,·,·,2.1*
Cc1nn(-c2ccccc2)c(Oc2ccccc2)c1C=O,·,72.7,·,·,87.2
O=C(NCc1cc(Br)cc(Br)c1OC(=O)c1ccccc1[N+](=O)[O-])c1ccccc1,·,60.5,·,·,61.7
CCOC(=O)c1cnc(-n2nc(C)cc2C)nc1NCc1ccccc1,69.6,8.9,73.4,2.4*,14.8
Cc1ccc(NC(=O)/C(=C/c2cccs2)NC(=O)c2ccco2)c(C)c1,·,97.1,·,·,101.5
CC1CCN(c2cc(N3CCOCC3)c([N+](=O)[O-])cc2F)CC1,·,70.3,·,·,63.9
Cc1occc1-c1nnc(SCC(=O)N(C)CCC#N)n1N,98.5,94.9,95.5,102.9,96.1
CN1CCN(S(=O)(=O)c2ccc(Br)c3nsnc23)CC1,100.5,76.6,89.5,2.9*,77.7
CC(=O)Nc1cccc(OCc2ccc(S(=O)(=O)Cc3ccccc3)cc2)c1,·,82.3,·,·,85.9
O=C(C1CCN(S(=O)(=O)c2cccc3cccnc23)CC1)N1CCN(c2ccc(Cl)cc2)CC1,91.3,11.7,90.4,60.8,15.9
CCC(C)NC(=S)N(CCc1ccccc1)Cc1cc2cc(OC)c(OC)cc2[nH]c1=O (stereo unspecified),·,86.3,·,·,71.0
O=C(CSc1nccn1-c1ncc(C(F)(F)F)cc1Cl)c1ccc(Cl)cc1,·,95.7,·,·,94.7
Cn1c(C2CCCN2C(=O)OC(C)(C)C)n[nH]c1=S (stereo unspecified),96.4,88.3,92.4,1.8*,107.0
C/C(=N\NC(=O)C1COc2ccccc2O1)c1ccc(C)o1 (stereo unspecified),·,102.5,·,·,110.9
Cc1ccc(NC(=S)NCCc2ccc(S(N)(=O)=O)cc2)cc1C,·,90.5,·,·,81.7
Cc1ccc2c(c1)[nH]c1c(N3CCN(Cc4ccccc4)CC3)ncnc12,15.4*,7.0,91.7,56.3,9.1
O=C(NC(CC(=O)N1CCN(c2ccc([N+](=O)[O-])cc2)CC1)c1ccccc1)c1ccccc1Cl (stereo unspecified),·,83.3,·,·,85.3
CCN(CC)CCOc1ccc2c(c1)C(=NO)c1cc(OCCN(CC)CC)ccc1-2,12.2*,1.9*,3.0*,50.0,2.0*
COc1ccc(-c2cn3cc(C)ccc3n2)cc1OC,87.1,92.8,98.2,38.9*,82.4
COc1ccc(OC)c2sc(NC(=O)CCS(=O)(=O)c3ccccc3)nc12,65.5,·,35.8*,2.4*,·
CC(C)(C)c1nn(-c2ccccc2)c2[nH]c(=O)c(CNCc3ccco3)cc12,44.4,35.7,100.4,7.8*,24.1
CN(C)CCNC(=O)c1ccc(COc2ccc(Cl)cc2Cl)cc1,2.4*,3.1*,24.6*,1.4*,1.6*
CC(C)COc1ccc(-c2cc(C(=O)NN)[nH]n2)cc1,·,75.7,·,·,74.8
NS(=O)(=O)c1ccc(N/N=C2/CCCCC2C2CCCCC2)c([N+](=O)[O-])c1 (stereo unspecified),·,1.7*,·,·,2.5*
SMILES,HUVEC inhibit,bCat KO growth,Lung fibro prol,H69AR inhibit,HCT116 PTEN-null
CCC1CCc2c(sc(NC(=O)c3ccoc3C)c2C(N)=O)C1 (stereo unspecified),62.1,65.3,88.2,34.9*,59.2
CC(=O)c1cccc(S(=O)(=O)NCC2CCCCC2)c1,·,84.0,·,·,98.7
O=C(Nc1nc(-c2ccc(Cl)s2)cs1)c1cccs1,69.4,56.7,89.9,34.2*,47.3
O=C(Nc1ccc(NC(=O)c2sc3ccccc3c2Cl)cc1)c1ccco1,·,1.4*,·,·,1.5*
Cc1ccc(Nc2nc3ccccc3nc2-n2nc(C)cc2C)cc1,116.5,87.8,103.8,91.8,77.6
Cc1cc(=O)[nH]c(SCC(=O)C23CC4CC(CC(C4)C2)C3)c1C#N,76.9,87.9,100.8,17.5*,84.7
CCOC(=O)C1C(=O)C=C(c2ccc(Br)cc2)CC1c1ccco1 (stereo unspecified),97.0,35.5,99.6,27.6*,30.8
CN(C)C/C(Cl)=C(\Cl)c1ccccc1,97.3,93.4,99.3,12.1*,94.4

# High-throughput results from PubChem BioAssay.
